Calls of active or inactive are those of the source. No cut-off for these calls is given here.
How the values were obtained:
[1] = target: T1, Tyrosine-protein kinase JAK3 (Homo sapiens, UniProt P52333); experiment: Inhibition of recombinant JAK3
T1 sequence (P52333 whole entry): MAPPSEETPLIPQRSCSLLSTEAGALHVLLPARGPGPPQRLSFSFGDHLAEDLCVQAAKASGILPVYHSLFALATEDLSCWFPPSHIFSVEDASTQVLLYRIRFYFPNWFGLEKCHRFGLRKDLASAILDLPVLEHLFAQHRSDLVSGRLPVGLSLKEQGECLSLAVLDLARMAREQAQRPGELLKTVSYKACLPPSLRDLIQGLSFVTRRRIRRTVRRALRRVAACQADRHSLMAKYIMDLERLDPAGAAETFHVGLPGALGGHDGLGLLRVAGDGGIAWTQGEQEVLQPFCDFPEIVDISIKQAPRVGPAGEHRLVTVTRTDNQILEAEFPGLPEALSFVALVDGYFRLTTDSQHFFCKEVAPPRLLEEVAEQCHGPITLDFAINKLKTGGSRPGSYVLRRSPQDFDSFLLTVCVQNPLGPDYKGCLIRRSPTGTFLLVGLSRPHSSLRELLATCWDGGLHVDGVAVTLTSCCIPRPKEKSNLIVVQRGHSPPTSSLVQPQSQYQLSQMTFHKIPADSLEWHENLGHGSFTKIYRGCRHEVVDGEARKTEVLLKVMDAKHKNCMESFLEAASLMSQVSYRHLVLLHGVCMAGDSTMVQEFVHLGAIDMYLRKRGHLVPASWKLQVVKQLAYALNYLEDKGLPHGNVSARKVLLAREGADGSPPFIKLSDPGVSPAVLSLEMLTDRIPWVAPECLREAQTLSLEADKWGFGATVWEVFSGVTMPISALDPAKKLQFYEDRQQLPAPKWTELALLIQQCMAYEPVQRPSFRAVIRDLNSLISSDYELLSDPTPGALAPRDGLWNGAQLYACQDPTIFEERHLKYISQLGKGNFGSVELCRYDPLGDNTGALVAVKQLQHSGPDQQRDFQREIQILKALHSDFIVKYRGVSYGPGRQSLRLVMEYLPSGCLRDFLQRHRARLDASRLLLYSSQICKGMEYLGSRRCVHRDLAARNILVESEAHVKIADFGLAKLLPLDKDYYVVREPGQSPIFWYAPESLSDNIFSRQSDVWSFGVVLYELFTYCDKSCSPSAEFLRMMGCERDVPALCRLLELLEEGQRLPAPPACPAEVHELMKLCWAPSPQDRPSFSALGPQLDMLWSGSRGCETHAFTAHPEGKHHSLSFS

[2] = target: T1, Tyrosine-protein kinase JAK3; experiment: Inhibition of JAK3 in […] assessed as inhibition of IL2-induced STAT5 phosphorylation by flow cytometry; assay type: cell-based
[3] = target: Tyrosine-protein kinase JAK2 (Homo sapiens, UniProt O60674); experiment: Inhibition of recombinant JAK2
BaF3 = experiment: Antitumor activity against JAK2 V617F mutant harboring mouse sBA/F3 cells xenografted in BALB/c mouse assessed as reduced splenomegaly at 15 mg/kg, po bid for 32 days; assay type: functional, organism-based; parameters: dose 15 mg/kg
How it was run: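 Leukemia induced in BALB/c mice (n = 12/group) by iv injection of 1 million mJAK2(V617F)-Ba/F3 cells. Dosing began 1 week after implantation: 15 mg/kg oral gavage b.i.d. as a suspension in 5% methylcellulose, or vehicle alone, until day 32 or moribundity. Spleens were harvested and weighed after sacrifice on day 32.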

[4] = Oral bioavailability life in CB17 mouse at 10 mg/kg by LC/MS/MS method; assay type: ADME, organism-based; details: in vivo
How it was run: (§1)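 Male Charles River Sprague-Dawley rats and Fox Chase SCID (CB-17) mice, dosed iv or po. Plasma drug concentrations measured by a specific LC/MS/MS method. Pharmacokinetic parameters are reported as mean values.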

[5] = AUC (0 to infinity) in CB17 mouse at 10 mg/kg, po by LC/MS/MS method; assay type: ADME, organism-based; parameters: time infinity, dose 10 mg/kg, route oral; details: plasma; how it was run: as §1
[6] = Volume of distribution at steady state in CB17 mouse at 9 mg/kg, iv by LC/MS/MS method; assay type: ADME, organism-based; parameters: dose 9 mg/kg, route intravenous; details: in vivo, read-out: Vdss; how it was run: as §1
[7] = Cmax in CB17 mouse at 10 mg/kg, po by LC/MS/MS method; assay type: ADME, organism-based; parameters: dose 10 mg/kg, route oral; details: in vivo; how it was run: as §1
[8] = Tmax in Sprague-Dawley rat at 10 mg/kg, po by LC/MS/MS method; assay type: ADME, organism-based; parameters: dose 10 mg/kg, route oral; details: in vivo; how it was run: as §1
[9] = target: ALK tyrosine kinase receptor (Homo sapiens, UniProt Q9UM73); experiment: Inhibition of ALK
[10] = AUC (0 to infinity) in CB17 mouse at 9 mg/kg, iv by LC/MS/MS method; assay type: ADME, organism-based; parameters: time infinity, dose 9 mg/kg, route intravenous; details: plasma; how it was run: as §1
[11] = Half life in Sprague-Dawley rat at 10 mg/kg, po by LC/MS/MS method; assay type: ADME, organism-based; parameters: dose 10 mg/kg, route oral; details: in vivo; how it was run: as §1
[12] = Clearance in Sprague-Dawley rat at 1.8 mg/kg, iv by LC/MS/MS method; assay type: ADME, organism-based; parameters: dose 1.8 mg/kg, route intravenous; details: in vivo; how it was run: as §1
[13] = Volume of distribution at steady state in Sprague-Dawley rat at 1.8 mg/kg, iv by LC/MS/MS method; assay type: ADME, organism-based; parameters: dose 1.8 mg/kg, route intravenous; details: in vivo, read-out: Vdss; how it was run: as §1
[14] = target: Mast/stem cell growth factor receptor Kit (Homo sapiens, UniProt P10721); experiment: Inhibition of cKit
[15] = Cmax in CB17 mouse at 9 mg/kg, iv by LC/MS/MS method; assay type: ADME, organism-based; parameters: dose 9 mg/kg, route intravenous; details: in vivo; how it was run: as §1
[16] = Half life in CB17 mouse at 9 mg/kg, iv by LC/MS/MS method; assay type: ADME, organism-based; parameters: dose 9 mg/kg, route intravenous; details: in vivo; how it was run: as §1
[17] = Tmax in CB17 mouse at 10 mg/kg, po by LC/MS/MS method; assay type: ADME, organism-based; parameters: dose 10 mg/kg, route oral; details: in vivo; how it was run: as §1
[18] = Oral bioavailability in Sprague-Dawley rat at 10 mg/kg by LC/MS/MS method; assay type: ADME, organism-based; details: in vivo; how it was run: as §1
[19] = Cmax in Sprague-Dawley rat at 10 mg/kg, po by LC/MS/MS method; assay type: ADME, organism-based; parameters: dose 10 mg/kg, route oral; details: in vivo; how it was run: as §1
[20] = Half life in CB17 mouse at 10 mg/kg, po by LC/MS/MS method; assay type: ADME, organism-based; parameters: dose 10 mg/kg, route oral; details: in vivo; how it was run: as §1
[21] = Clearance in CB17 mouse at 9 mg/kg, iv by LC/MS/MS method; assay type: ADME, organism-based; parameters: dose 9 mg/kg, route intravenous; details: in vivo; how it was run: as §1
[22] = AUC (0 to infinity) in Sprague-Dawley rat at 1.8 mg/kg, iv by LC/MS/MS method; assay type: ADME, organism-based; parameters: time infinity, dose 1.8 mg/kg, route intravenous; details: plasma; how it was run: as §1
Mus musculus = experiment: Improvement in survival of BALB/c mouse xenografted with JAK2 V617F mutant harboring mouse Ba/F3 cells assessed as survival days at 15 mg/kg, po bid for 32 days; assay type: functional, BaF3
How it was run: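 BALB/c mice (n = 12/group) received one million mJAK2-Ba/F3 cells (murine Ba/F3 carrying mutant V617F JAK2) intravenously. Treatment started 1 week after implantation. Dosing was 15 mg/kg by oral gavage twice daily as a suspension in 5% methylcellulose, with a vehicle-only control group. Dosing continued until day 32 or moribundity. Survival was shown as Kaplan-Meier plots, and unrelated cage deaths were censored.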

[23] = Cmax in Sprague-Dawley rat at 1.8 mg/kg, iv by LC/MS/MS method; assay type: ADME, organism-based; parameters: dose 1.8 mg/kg, route intravenous; details: in vivo; how it was run: as §1
[24] = target: T2, Mitogen-activated protein kinase kinase kinase kinase 2 (Homo sapiens, UniProt Q12851); experiment: Inhibition of GCK
T2 sequence (Q12851 whole entry): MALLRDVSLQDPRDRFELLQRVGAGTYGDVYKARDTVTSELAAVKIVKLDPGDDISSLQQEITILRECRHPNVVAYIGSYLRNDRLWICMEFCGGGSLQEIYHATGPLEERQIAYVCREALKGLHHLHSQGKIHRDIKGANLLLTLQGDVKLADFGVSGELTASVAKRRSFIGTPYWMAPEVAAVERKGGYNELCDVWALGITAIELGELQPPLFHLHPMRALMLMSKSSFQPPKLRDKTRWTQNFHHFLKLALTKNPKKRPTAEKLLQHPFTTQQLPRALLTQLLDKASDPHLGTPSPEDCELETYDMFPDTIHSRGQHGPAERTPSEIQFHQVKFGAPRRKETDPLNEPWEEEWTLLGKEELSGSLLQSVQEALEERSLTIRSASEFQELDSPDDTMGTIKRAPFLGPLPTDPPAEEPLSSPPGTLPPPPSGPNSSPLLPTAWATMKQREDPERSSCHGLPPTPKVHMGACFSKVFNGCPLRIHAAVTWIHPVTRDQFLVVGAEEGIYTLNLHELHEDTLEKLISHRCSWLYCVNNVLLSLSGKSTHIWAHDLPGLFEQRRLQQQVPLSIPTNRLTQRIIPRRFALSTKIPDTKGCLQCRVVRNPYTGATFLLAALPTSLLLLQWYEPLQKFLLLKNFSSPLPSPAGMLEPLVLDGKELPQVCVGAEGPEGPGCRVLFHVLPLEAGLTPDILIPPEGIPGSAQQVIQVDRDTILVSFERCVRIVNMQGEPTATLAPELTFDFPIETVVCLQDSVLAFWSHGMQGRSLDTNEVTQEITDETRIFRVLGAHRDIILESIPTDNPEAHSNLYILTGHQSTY

[25] = AUC (0 to infinity) in Sprague-Dawley rat at 10 mg/kg, po by LC/MS/MS method; assay type: ADME, organism-based; parameters: time infinity, dose 10 mg/kg, route oral; details: plasma; how it was run: as §1
[26] = Half life in Sprague-Dawley rat at 1.8 mg/kg, iv by LC/MS/MS method; assay type: ADME, organism-based; parameters: dose 1.8 mg/kg, route intravenous; details: in vivo; how it was run: as §1

Tyrosine-protein kinase JAK2, sequence (O60674 whole entry): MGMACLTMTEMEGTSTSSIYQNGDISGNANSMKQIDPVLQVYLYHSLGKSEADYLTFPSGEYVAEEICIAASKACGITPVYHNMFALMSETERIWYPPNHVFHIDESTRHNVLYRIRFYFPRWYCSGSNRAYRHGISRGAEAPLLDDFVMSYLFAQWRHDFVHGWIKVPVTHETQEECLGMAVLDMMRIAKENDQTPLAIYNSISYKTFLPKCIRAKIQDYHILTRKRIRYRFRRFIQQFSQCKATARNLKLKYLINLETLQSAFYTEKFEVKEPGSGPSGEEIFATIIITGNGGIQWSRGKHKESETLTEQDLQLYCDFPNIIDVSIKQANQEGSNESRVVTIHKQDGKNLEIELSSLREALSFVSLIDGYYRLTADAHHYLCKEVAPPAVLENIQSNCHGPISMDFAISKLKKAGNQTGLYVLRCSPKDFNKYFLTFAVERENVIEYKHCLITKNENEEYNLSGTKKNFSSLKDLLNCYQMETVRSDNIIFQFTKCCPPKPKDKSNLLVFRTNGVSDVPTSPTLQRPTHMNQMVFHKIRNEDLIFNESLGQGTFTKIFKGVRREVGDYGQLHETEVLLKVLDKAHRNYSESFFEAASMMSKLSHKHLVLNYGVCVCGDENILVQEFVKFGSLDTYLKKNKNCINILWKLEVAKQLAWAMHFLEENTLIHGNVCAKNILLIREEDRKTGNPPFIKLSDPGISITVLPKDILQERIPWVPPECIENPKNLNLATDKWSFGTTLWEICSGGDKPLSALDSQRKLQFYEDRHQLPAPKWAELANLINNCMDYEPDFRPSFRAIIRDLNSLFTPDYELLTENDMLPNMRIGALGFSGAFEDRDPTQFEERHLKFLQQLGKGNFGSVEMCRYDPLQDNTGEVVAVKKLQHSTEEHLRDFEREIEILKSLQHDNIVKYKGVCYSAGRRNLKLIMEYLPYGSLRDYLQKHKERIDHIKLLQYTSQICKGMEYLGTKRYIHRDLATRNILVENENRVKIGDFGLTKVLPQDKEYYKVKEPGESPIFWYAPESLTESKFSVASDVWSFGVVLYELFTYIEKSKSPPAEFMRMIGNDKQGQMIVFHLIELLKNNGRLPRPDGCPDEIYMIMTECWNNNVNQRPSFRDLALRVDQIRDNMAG
Mast/stem cell growth factor receptor Kit, sequence (P10721 whole entry): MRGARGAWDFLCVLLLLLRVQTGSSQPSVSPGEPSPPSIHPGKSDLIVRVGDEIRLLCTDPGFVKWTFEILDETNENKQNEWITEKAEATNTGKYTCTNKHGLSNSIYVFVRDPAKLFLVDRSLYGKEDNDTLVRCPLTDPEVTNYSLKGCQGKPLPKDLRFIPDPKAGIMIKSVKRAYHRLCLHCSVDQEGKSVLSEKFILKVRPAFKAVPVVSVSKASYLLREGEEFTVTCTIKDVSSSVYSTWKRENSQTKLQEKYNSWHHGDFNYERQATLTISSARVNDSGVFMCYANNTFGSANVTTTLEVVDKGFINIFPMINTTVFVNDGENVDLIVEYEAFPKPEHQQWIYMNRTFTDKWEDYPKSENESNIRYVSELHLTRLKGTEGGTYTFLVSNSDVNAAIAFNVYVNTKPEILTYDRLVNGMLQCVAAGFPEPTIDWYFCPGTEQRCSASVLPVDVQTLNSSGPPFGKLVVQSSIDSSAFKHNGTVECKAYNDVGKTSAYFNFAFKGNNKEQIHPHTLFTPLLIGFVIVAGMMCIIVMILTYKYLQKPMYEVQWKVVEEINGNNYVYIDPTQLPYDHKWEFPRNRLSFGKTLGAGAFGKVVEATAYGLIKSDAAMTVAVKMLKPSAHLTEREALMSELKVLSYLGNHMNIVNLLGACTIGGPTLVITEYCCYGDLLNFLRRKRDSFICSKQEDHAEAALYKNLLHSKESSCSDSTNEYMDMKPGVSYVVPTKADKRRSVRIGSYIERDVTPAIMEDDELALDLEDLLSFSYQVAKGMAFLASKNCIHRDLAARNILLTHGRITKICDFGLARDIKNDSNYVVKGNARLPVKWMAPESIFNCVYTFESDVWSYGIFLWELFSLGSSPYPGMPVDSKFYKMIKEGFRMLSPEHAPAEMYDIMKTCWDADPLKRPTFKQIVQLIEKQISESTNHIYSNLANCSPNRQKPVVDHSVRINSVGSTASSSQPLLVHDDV
ALK tyrosine kinase receptor, sequence (Q9UM73 whole entry): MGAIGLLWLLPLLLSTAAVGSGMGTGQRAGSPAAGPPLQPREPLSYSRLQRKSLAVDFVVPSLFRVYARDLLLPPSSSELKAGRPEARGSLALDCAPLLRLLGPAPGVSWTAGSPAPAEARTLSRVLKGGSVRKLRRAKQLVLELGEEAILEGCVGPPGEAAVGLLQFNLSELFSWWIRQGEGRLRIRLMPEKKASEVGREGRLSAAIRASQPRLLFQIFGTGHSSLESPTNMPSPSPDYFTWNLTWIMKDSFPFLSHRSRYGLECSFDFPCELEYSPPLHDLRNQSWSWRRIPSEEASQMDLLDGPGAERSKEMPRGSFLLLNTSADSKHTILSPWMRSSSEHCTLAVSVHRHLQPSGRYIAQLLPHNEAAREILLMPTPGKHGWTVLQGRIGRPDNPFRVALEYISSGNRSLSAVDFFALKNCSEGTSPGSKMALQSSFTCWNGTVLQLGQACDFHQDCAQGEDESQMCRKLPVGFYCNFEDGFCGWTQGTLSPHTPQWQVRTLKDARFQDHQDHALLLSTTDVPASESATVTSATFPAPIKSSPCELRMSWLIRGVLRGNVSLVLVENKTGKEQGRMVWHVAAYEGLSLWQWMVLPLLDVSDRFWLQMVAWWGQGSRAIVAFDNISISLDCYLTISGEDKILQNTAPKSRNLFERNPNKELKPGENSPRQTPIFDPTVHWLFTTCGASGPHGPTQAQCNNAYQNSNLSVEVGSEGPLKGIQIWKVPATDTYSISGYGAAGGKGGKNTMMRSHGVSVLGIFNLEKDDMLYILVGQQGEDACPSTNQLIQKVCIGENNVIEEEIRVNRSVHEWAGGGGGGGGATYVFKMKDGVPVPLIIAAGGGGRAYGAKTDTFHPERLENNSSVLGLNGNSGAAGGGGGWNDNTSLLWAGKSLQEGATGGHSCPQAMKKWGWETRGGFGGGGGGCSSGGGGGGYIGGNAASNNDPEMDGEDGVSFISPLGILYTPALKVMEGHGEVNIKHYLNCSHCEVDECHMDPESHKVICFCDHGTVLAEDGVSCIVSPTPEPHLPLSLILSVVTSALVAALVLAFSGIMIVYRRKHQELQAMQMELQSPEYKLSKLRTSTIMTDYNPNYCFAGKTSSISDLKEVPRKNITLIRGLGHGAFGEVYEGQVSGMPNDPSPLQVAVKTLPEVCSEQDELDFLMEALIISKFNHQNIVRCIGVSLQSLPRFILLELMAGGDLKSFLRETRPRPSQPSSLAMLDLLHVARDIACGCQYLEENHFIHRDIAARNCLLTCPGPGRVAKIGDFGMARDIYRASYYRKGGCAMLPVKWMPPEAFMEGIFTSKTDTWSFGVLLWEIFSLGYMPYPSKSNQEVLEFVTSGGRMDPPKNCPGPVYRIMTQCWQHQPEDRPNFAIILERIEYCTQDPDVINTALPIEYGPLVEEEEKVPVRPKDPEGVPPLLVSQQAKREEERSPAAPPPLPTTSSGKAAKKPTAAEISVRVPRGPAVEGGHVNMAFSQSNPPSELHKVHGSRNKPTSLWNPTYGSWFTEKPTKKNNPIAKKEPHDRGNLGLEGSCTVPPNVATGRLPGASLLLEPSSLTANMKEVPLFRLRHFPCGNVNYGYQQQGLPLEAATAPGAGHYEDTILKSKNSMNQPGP

O=C1Nc2ccccc2-c2ccnc3[nH]cc(c23)C1c1ccc(O)cc1 (single isomer, unassigned; atropisomer 1)
Ki [1]: 5.5 nM | IC50 [2]: 1530 nM

Clc1cnc2[nH]cc(-c3ccccc3)c2c1
Ki [3]: 260 nM

O=C1Nc2ccccc2-c2ccnc3[nH]cc(c23)C1c1ccc(O)cc1 (single isomer, unassigned; atropisomer 2)
Ki [1]: 6 nM

O=C1Nc2ccccc2-c2ccnc3[nH]cc(c23)C1c1ccc(O)cc1 (stereo not given) [listing 1 of 2 here]
Activity (BaF3): Active

O=C1Nc2ccccc2-c2ccnc3[nH]cc(c23)C1c1ccc(O)cc1 (stereo not given) [listing 2 of 2 here]
bioavailability [4]: 66.1% | AUC(0-inf) [5]: 8300 ng·h/mL | Vd [6]: 2.3 L/kg | Cmax [7]: 1000 ng/mL | Tmax [8]: 3 h | Ki [9]: 17 nM | AUC(0-inf) [10]: 12500 ng·h/mL | half-life [11]: 3.6 h | clearance [12]: 23.8 mL/min/kg | Vd [13]: 5.7 L/kg | Ki [14]: 190 nM | Cmax [15]: 7300 ng/mL | half-life [16]: 2.7 h | Tmax [17]: 2 h | bioavailability [18]: 100% | Cmax [19]: 1080 ng/mL | half-life [20]: 3.2 h | clearance [21]: 12.1 mL/min/kg | AUC(0-inf) [22]: 1260 ng·h/mL | Survival (Mus musculus): 32 days | Cmax [23]: 700 ng/mL | IC50 [24]: 340 nM | AUC(0-inf) [25]: 7700 ng·h/mL | half-life [26]: 3.4 h

c1ccc(-c2ncnc3[nH]ccc23)cc1
Ki [3]: 480 nM

— ChEMBL document CHEMBL1154754, “Janus kinase 2 inhibitors. Synthesis and characterization of a novel polycyclic azaindole” (J Med Chem, 2009)
